Measured values pooled from the literature.
Protocols differ between the studies behind these lines.
Target: Glycogen synthase kinase-3 beta (GSK3B, Homo sapiens, UniProt P49841)
Action: inhibitor

SMILES | effect on | technique | cells | tested at | inhibition
CCN(CC)CCNC(=O)c1c(C)[nH]c(/C=C2\C(=O)Nc3ccc(F)cc32)c1C | enzyme activity | – | – | 0.3 µM | -4%
NC(=O)c1cnccn1 | enzyme activity | ADP detection | – | 100 µM | 7.9%
CN1CC(Oc2cnc(C#N)cc2-c2ccn3nc(NC(=O)C4CC4)cc3c2)C1 | enzyme activity | – | – | 1 µM | -8%
CC(C)NCC(O)c1ccc(NS(C)(=O)=O)cc1 (centres unmarked) | enzyme activity | ADP detection | – | 100 µM | 8.4%
c1ccc(CNc2nc(N3CCOc4ccccc43)nc3c2CCCC3)cc1 | target engagement in cells | chemoproteomics | – | 20 mM | -3.9%
NS(=O)(=O)Cc1noc2ccccc12 | enzyme activity | ADP detection | – | 100 µM | 21.9%
COc1cc2ncnc(Nc3ccc(Oc4ccccc4)c(C)c3C)c2cc1OC | enzyme activity | – | – | 1 µM | 4%
COc1cccc2c(NCc3ccccc3)nc(-n3c(N)nc4ccccc43)nc12 | target engagement in cells | chemoproteomics | – | 20 mM | 1%
CS(=O)(=O)Nc1cccc(-c2csc(NC(=O)CSc3nc4nccnc4c(=O)n3CCc3ccccc3)n2)c1 | enzyme activity | – | – | 10 µM | 2%
CNc1cc(Oc2cc(C(=O)Nc3cc(N4CCN(C)CC4)cc(C(F)(F)F)c3)ccc2C)ncn1 | target engagement in cells | chemoproteomics | Huh-7 | 1 µM | -17.6%
C=CC(=O)Nc1cc(Nc2nccc(Nc3cc(Cl)c(F)cc3C(C)(C)O)n2)c(OC)cc1N1CC[C@@H](N(C)C)C1 | enzyme activity | – | – | 1 µM | 9%
Nc1nc(Nc2ccc(S(N)(=O)=O)cc2)sc1C(=O)c1ccccc1[N+](=O)[O-] | enzyme activity | – | – | 0.1 µM | 60 to 66%
COc1ccc(-c2nc3ccc(C4=NNC(=O)CC4C)cc3[nH]2)cc1 (centres unmarked) | enzyme activity | ADP detection | – | 100 µM | 21.5%
CN(C)C1CCN(CC#Cc2nn(C3CCCC3)c3nc(NCc4ccccc4)ncc23)C1 (centres unmarked) | enzyme activity | FRET | – | 1 µM | -1%
